The source of these data is ChEMBL document CHEMBL2390844, “Evaluation of bioactivities of chlorokojic acid derivatives against dermatophytes couplet with cytotoxicity” (Bioorg Med Chem Lett, 2013).

For orientation: MIC means the least concentration at which growth counts as inhibited. Lower therefore signals inhibition by little substance.

A short description of series [1]: Antidermatophytic activity against Trichophyton mentagrophytes var. erinacei isolate after 7 days by broth microdilution method. Format: functional. The note with it: Arthroderma benhamiae. The procedure, abridged:
(§1)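 Broth microdilution per CLSI in RPMI 1640 with L-glutamine, no bicarbonate, buffered to pH 7.0 with 0.165 M MOPS, filter-sterilized. Test dilution series 128-0.0625 μg mL⁻¹; sterility and growth (inoculum) controls on each plate. Wells inoculated, incubated 28°C for 7 days, read visually with an inverted mirror; MIC recorded. Triplicate.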
On the technique in general: Broth dilution looks for growth in wells or tubes with falling amounts of substance.

Series [2] can be described thus: Antidermatophytic activity against Trichophyton mentagrophytes var. erinacei NCPF 375 after 7 days by broth microdilution method. As to conditions: Arthroderma benhamiae. Format: functional. The procedure, abridged:
as §1

Series [3] can be described thus: Cytotoxicity against human HeLa cells. As to conditions: read-out: MNCC. Format: cell-based. The procedure, abridged: (§2)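 Maximum non-toxic concentration (MNTC) determined in HeLa and MRC-5 cells by a previously described method, based on cellular morphological alteration.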
The test system of series [4] is Epidermophyton floccosum. Nature of the series: Antidermatophytic activity against Epidermophyton floccosum RSKK 3027 after 7 days by broth microdilution method. In kind it is functional. The note with it: RSKK 3027, 168 h. The procedure, abridged: as §1
Series [5] relates to Nannizzia gypsea. Put plainly: Antidermatophytic activity against Microsporum gypseum isolate after 7 days by broth microdilution method. In kind it is functional. The note with it: 168 h. The essentials: as §1
Series [6] has as its system Nannizzia gypsea. Nature of the series: Antidermatophytic activity against Microsporum gypseum NCPF 580 after 7 days by broth microdilution method. In kind it is functional. The note with it: NCPF 580, 168 h. The essentials:
as §1

Series [7] in a line: Cytotoxicity against human MRC5 cells. In kind it is cell-based. The note with it: read-out: MNCC. The procedure, abridged: as §2
The test system of series [8] is Epidermophyton floccosum. Nature of the series: Antidermatophytic activity against Epidermophyton floccosum isolate after 7 days by broth microdilution method. Format: functional. The note with it: 168 h. The procedure, abridged: as §1

In brackets after ≈: the same amount, converted by molar mass.

With `O=c1cc(CCl)oc(CN2CCN(Cc3ccc(Cl)cc3)CC2)c1O`, the minimal inhibitory concentration (MIC) in series [1] was determined as 8 µg/mL (≈ 20.9 µM); in series [2] it was 4 µg/mL (≈ 10.4 µM); in the series on Epidermophyton floccosum [4], 4 µg/mL (≈ 10.4 µM); in the series on Nannizzia gypsea [5], 8 µg/mL (≈ 20.9 µM); against Nannizzia gypsea [6], 4 µg/mL (≈ 10.4 µM); against Epidermophyton floccosum [8], 8 µg/mL (≈ 20.9 µM). For the same compound, the MNTC in series [3] and in series [7] was not below 128 µg/mL each time.

With `O=C(C1CCCCC1)N1CCN(Cc2oc(CCl)cc(=O)c2O)CC1`, the minimal inhibitory concentration (MIC) came to 16 µg/mL (≈ 43.4 µM) in series [1]; 8 µg/mL (≈ 21.7 µM) in series [2]; 16 µg/mL (≈ 43.4 µM) in the series on Epidermophyton floccosum [4]; 32 µg/mL (≈ 86.8 µM) against Nannizzia gypsea [5]; 16 µg/mL (≈ 43.4 µM) against Nannizzia gypsea [6]; 32 µg/mL (≈ 86.8 µM) with Epidermophyton floccosum [8]. The MNTC in series [3] and in series [7] was not below 128 µg/mL throughout.
